# Data taken from ChEMBL document CHEMBL1132559 (J Med Chem, 1999).
# pIC50: −log10 of the molar value.
# Tests used:
# [1] = biological target: D(2) dopamine receptor (Rattus norvegicus) (UniProt P61169); assay: Displacement of [3H]sulpiride from rat striatal membrane Dopamine receptor D2 at 10e-7 M
# How it was run: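 Single-concentration screen at 10^-7 M: displacement of [3H]sulpiride (3.0 nM) from rat striatal membranes, sulpiride as reference. Reported as % inhibition versus binding with no drug, mean of duplicate tubes in one experiment.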
# [2] = system: Serotonin transporter (Rattus norvegicus); assay: Displacement of [3H]-citalopram from rat forebrain membrane serotonin transporter at 10e-7 M
# [3] = biological target: Histamine H1 receptor (Bos taurus) (UniProt P30546); assay: Inhibition of [3H]pyrilamine binding to Histamine H1 receptor of bovine cerebellar membrane at 10e-7 M
# Histamine H1 receptor (Bos taurus), sequence (P30546 whole entry): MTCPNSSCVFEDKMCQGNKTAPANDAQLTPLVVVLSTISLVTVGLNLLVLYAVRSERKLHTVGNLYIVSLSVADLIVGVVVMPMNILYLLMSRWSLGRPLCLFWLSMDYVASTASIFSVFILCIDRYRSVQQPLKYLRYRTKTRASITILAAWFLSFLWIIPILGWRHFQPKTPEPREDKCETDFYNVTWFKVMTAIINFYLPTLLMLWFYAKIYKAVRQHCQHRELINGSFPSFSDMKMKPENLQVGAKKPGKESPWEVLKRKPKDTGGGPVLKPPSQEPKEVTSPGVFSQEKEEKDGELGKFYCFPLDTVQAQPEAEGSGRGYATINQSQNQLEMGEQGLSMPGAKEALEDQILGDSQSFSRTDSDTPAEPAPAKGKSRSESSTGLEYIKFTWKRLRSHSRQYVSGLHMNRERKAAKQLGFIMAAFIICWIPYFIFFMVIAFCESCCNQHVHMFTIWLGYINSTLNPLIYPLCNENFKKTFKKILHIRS
# How it was run: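 Single-concentration screen at 10^-7 M: displacement of [3H]pyrilamine (2.0 nM) from bovine cerebellar membranes, triprolidine as reference. Reported as % inhibition versus binding with no drug, mean of duplicate tubes in one experiment.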
# [4] = biological target: Norepinephrine transporter (Rattus norvegicus) (UniProt Q9WTR4); assay: Inhibition of [3H]desmethylimipramine binding to […] of rat cortical membrane at 10e-7 M
# Norepinephrine transporter (Rattus norvegicus), sequence (Q9WTR4 as listed by the source): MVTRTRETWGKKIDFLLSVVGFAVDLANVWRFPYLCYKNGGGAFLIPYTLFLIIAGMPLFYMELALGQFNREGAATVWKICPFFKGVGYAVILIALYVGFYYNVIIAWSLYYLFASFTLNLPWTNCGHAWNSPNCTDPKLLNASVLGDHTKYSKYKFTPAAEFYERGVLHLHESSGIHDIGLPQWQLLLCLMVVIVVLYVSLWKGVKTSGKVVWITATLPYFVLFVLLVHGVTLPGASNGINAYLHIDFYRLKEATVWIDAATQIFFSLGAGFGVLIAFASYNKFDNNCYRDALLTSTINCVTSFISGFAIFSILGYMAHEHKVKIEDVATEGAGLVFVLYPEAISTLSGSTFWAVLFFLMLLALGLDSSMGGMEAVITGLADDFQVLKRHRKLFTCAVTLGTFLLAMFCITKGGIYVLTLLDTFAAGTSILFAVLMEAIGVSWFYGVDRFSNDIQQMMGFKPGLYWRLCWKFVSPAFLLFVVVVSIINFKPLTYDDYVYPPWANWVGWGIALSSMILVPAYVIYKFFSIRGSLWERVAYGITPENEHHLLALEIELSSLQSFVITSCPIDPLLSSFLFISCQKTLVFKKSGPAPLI
# How it was run: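 Single-concentration screen at 10^-7 M: displacement of [3H]desmethylimipramine (3.0 nM) from rat cortical membranes, desipramine as reference. Reported as % inhibition versus binding with no drug, mean of duplicate tubes in one experiment.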
# [5] = system: Sigma non-opioid intracellular receptor 1 (Sus scrofa); assay: Inhibition of [3H](+)-pentazocine binding to Sigma opioid receptor type 1 of pig brain membranes at 10e-7 M
# [6] = biological target: Adrenergic receptor alpha-1 (Rattus norvegicus) (UniProt P15823+P23944+P43140); assay: Displacement of [3H]prazosin from Alpha-1 adrenergic receptor of rat cortical membrane at 10e-7 M
# How it was run: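 Single-concentration screen at 10^-7 M: displacement of [3H]prazosin (0.5 nM) from rat cortical membranes, prazosin as reference. Reported as % inhibition versus binding with no drug, mean of duplicate tubes in one experiment. Checked against a verification screen.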
# [7] = biological target: 5-hydroxytryptamine receptor 2A (Rattus norvegicus) (UniProt P14842); assay: Displacement of [3H]ketanserin from rat cortical membrane 5-hydroxytryptamine 2A receptor at 10e-7 M
# 5-hydroxytryptamine receptor 2A (Rattus norvegicus), sequence (P14842 whole entry): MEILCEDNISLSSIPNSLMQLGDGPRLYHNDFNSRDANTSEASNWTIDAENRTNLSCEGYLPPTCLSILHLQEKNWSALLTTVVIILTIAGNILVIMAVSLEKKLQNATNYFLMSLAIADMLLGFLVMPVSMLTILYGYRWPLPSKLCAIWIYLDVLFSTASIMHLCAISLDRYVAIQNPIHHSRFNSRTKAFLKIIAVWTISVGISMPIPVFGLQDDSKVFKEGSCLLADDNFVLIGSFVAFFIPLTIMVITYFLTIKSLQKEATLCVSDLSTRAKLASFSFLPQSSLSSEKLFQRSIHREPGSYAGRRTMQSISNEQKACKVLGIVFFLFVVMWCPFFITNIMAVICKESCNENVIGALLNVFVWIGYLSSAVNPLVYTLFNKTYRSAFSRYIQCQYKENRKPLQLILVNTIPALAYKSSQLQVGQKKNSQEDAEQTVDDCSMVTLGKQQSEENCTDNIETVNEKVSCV
# How it was run: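 Single-concentration screen at 10^-7 M: displacement of [3H]ketanserin (1.0 nM) from rat cortical membranes, methysergide as reference. Reported as % inhibition versus binding with no drug, mean of duplicate tubes in one experiment. Checked against a verification screen.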
# [8] = biological target: T1, Adrenergic receptor alpha-1 (Rattus norvegicus, UniProt P15823+P23944+P43140); assay: Compound was tested for it's binding affinity towards alpha-1 adrenergic receptor; type: protein assay
# T1 sequence (P15823 whole entry): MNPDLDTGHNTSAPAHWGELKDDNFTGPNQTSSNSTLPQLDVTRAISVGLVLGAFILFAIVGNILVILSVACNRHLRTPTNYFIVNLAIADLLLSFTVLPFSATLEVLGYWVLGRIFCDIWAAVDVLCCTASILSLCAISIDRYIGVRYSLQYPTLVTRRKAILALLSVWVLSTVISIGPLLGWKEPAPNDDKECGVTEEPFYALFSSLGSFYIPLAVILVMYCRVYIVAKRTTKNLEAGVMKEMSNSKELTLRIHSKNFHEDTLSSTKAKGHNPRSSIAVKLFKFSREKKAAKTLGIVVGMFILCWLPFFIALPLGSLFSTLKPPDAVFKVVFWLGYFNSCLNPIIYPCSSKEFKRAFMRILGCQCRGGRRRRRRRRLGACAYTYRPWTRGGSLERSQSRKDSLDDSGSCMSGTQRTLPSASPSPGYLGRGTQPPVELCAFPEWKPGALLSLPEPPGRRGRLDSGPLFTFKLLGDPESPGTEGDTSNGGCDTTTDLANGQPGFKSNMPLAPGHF
# T1 sequence (P23944 whole entry): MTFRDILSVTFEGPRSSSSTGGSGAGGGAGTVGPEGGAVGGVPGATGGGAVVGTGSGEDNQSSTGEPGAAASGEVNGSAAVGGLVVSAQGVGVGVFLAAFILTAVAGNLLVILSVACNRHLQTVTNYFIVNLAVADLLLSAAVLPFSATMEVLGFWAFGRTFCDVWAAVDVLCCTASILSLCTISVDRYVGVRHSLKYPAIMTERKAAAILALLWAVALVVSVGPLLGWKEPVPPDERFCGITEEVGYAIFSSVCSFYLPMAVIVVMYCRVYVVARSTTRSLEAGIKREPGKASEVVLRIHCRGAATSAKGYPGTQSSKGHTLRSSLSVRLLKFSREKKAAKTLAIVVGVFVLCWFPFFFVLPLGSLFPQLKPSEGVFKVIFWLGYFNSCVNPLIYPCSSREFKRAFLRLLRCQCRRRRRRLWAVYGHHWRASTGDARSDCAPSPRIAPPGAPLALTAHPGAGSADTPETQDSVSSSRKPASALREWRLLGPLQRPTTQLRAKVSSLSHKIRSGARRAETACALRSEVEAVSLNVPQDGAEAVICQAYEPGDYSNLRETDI
# T1 sequence (P43140 whole entry): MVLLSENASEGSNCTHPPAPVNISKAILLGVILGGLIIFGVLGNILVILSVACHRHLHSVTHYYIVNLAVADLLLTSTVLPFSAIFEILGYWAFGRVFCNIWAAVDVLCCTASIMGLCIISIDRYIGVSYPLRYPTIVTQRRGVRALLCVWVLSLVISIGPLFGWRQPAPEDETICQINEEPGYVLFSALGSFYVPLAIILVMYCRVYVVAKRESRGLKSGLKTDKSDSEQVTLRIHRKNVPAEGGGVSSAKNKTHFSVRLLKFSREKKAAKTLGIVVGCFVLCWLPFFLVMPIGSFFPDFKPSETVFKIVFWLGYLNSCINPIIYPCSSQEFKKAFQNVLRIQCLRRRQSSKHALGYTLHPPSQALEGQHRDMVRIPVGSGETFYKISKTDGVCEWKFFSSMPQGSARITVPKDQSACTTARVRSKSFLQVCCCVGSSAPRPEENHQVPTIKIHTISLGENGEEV
# How it was run: (§1)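 Radioligand displacement on rat cortical membranes using [3H]prazosin (0.5 nM), with prazosin as the reference compound. IC50 derived from six test concentrations, each in triplicate, in one experiment. Run at an external screening laboratory.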
# [9] = biological target: T2, 5-hydroxytryptamine receptor 2A (Rattus norvegicus, UniProt P14842); assay: Compound was tested for it's binding affinity towards 5-hydroxytryptamine 2A receptor
# T2 sequence (P14842 whole entry): as the sequence (P14842 whole entry) above
# How it was run: (§2)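 Radioligand displacement on rat cortical membranes using [3H]ketanserin (1.0 nM), with methysergide as the reference compound. IC50 derived from six test concentrations, each in triplicate, in one experiment. Run at an external screening laboratory.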
# Rattus norvegicus [10] = species: Rattus norvegicus; assay: In vitro functional activity (pA2) by using isolated rat vas deferens smooth muscle preparation (on adrenergic system); conditions: Muscle tissue, read-out: pA2 (converted)
# How it was run: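 Vas deferens from male Sprague–Dawley rats (200-300 g), 3-4 preparations, isometric contraction recorded. Cumulative L-noradrenaline concentration-response curves built stepwise once each response was steady.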
# Rattus norvegicus [11] = species: Rattus norvegicus; assay: In vitro functional activity (pA2) by using isolated rat aorta smooth muscle preparation (on serotonergic system); conditions: Muscle tissue, read-out: pA2 (converted)
# How it was run: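 Aorta strips from male Sprague–Dawley rats (200-300 g), 3-7 preparations, isometric contraction recorded. Cumulative serotonin concentration-response curves built stepwise once each response was steady.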
# [12] = biological target: T2, 5-hydroxytryptamine receptor 2A; assay: Compound was tested for the inhibition of [3H]ketanserin binding to 5-hydroxytryptamine 2A receptor; how it was run: as §2
# [13] = biological target: T1, Adrenergic receptor alpha-1; assay: Compound was tested for the inhibition of [3H]-prazosin binding to Alpha-1 adrenergic receptor; type: protein assay; how it was run: as §1
# [14] = biological target: T1, Adrenergic receptor alpha-1; assay: Compound was tested for it's binding affinity towards Alpha-1 adrenergic receptor; type: protein assay; how it was run: as §1
# D(2) dopamine receptor (Rattus norvegicus), sequence (P61169 whole entry): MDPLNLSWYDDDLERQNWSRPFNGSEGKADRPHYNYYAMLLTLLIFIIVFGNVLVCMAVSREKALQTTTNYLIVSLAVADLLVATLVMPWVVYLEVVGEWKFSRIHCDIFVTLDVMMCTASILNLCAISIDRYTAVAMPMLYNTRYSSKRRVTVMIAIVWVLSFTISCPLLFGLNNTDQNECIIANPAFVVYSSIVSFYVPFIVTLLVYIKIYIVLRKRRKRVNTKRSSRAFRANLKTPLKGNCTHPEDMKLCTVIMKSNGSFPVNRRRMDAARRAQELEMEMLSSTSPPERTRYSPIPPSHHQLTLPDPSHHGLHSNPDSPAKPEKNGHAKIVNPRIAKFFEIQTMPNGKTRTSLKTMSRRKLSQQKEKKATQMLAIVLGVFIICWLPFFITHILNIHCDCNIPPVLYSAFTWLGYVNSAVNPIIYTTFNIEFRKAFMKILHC
SMILES,inhibition [1] [%],inhibition [2] [%],inhibition [3] [%],inhibition [4] [%],inhibition [5] [%],inhibition [6] [%],inhibition [7] [%],IC50 [8] [nM],pIC50 [9],Kb (Rattus norvegicus [10]) [nM],Kb (Rattus norvegicus [11]) [nM],pIC50 [12],IC50 [13] [nM],IC50 [14] [nM]
CC1C(=O)N(c2cccc(Cl)c2)CCN1CCCn1nc2ccccn2c1=O (centres undefined),4,0,4,0,9,2,0,,,,,,,
O=C1CN(CCCn2nc3ccccn3c2=O)CCN1c1cccc(Cl)c1,0,2,2,0,12,5,5,,,,,,,
C[C@H]1CN(c2cccc(Cl)c2)CCN1CCCn1nc2ccccn2c1=O,,,,,,,,981,7.60,3980,3.16,,,
O=c1n(CCCN2CCN(c3cccc(Cl)c3)CC2)nc2ccccn12,12,,5,0,,,78,,,,,,,
CC(CN1CCN(c2cccc(Cl)c2)CC1)Cn1nc2ccccn2c1=O (centres undefined),3,4,7,0,34,27,52,,,,,7.03,531,
CCC1CN(c2cccc(Cl)c2)CCN1CCCn1nc2ccccn2c1=O (centres undefined),10,20,14,0,43,44,60,,,,,6.77,493,
CC1CN(c2cccc(Cl)c2)CCN1CCCn1nc2ccccn2c1=O (centres undefined),8,45,13,2,43,37,69,,,,,7.51,471,
CC1CN(CCCn2nc3ccccn3c2=O)C(C)(C)CN1c1cccc(Cl)c1 (centres undefined),3,38,9,0,81,11,40,,,,,,,
CN(CCCn1nc2ccccn2c1=O)CCNc1cccc(Cl)c1,2,15,0,4,30,10,0,,,,,,,
CN(CCNCCCn1nc2ccccn2c1=O)c1cccc(Cl)c1,4,23,0,0,65,12,0,,,,,,,
CC(CN1CCN(c2cccc(Cl)c2)C(C)C1)Cn1nc2ccccn2c1=O (centres undefined),0,6,12,0,65,7,20,,,,,,,
CC(CCn1nc2ccccn2c1=O)N1CCN(c2cccc(Cl)c2)CC1 (centres undefined),2,63,31,0,58,26,65,,,,,7.77,627,
O=c1n(CCCNCCNc2cccc(Cl)c2)nc2ccccn12,3,10,0,0,29,8,4,,,,,,,
C[C@@H]1CN(c2cccc(Cl)c2)CCN1CCCn1nc2ccccn2c1=O,,,,,,,,,6.63,158,12.6,,,533
CC1CN(CCCn2nc3ccccn3c2=O)CCN1c1cccc(Cl)c1 (centres undefined),0,15,7,0,68,25,34,,,,,,,
